Screening results deposited in PubChem by several laboratories.
PPC-1+TRAIL kill = kills PPC-1 cancer cells in the presence of TRAIL; 220,000 compounds, 0.41% hits; AID 1443; cell killing (% activity), % at 4 µM or 5 µM; PPC-1 cells + TRAIL, ATPLite viability luminescence;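 active means cell killing above 50% in the first pass at 4 µM, then a duplicate retest at 5 µM averaging 50% or more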;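 further: plate controls were cells with TRAIL plus DMSO for no effect and medium-only wells lacking cells for full effect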
STAT1 blocker = inhibitors of IFN-gamma induced STAT1 signaling. 200,000 compounds, 0.35% hits. inhibition, % at 5.5 µM. NIH 3T3 STAT1-luciferase reporter, luminescence. AID 920;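 active means inhibition above a set limit, the mean inhibition across all tested compounds plus 3 SD, cut at about 34% in these data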;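 further: 0% = IFN-gamma with DMSO and 100% = IFN-gamma with 300 µM nifuroxazide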
TRAIL sens C8 = caspase-8 TRAIL sensitization; NB7+C8 cells + TRAIL, ATPlite viability luminescence; inhibition (viability loss, TRAIL sensitization), % at 10 µM; 360,000 compounds, 1% hits; AID 624354;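 active means compounds causing at least 50% loss of cell viability in the single-dose screen, relative to plate controls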
STAT3 inh = STAT3 signaling inhibition; U3A cells, IL-6 STAT3-luciferase reporter, luminescence; host cell line lacks STAT1; inhibition, % at 5.5 µM; 190,000 compounds, 0.89% hits; AID 862;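 active means inhibition above the mean inhibition across all screened compounds plus 3 SD, cut at about 44% in these data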;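 further: 0% = DMSO only wells and 100% = 100 µM nifuroxazide control wells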
STAT3 act = activators of IL-6 induced STAT3 signaling; U3A cells, IL-6 STAT3-luciferase reporter, luminescence; 100% = signal with IL-6 EC80 alone; activation (% of control), % at 5.6 µM; 190,000 compounds, 0.91% hits;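 active means activation above the screen-wide mean of compound activation plus 3 SD, cut at about 130% in these data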;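 further: 0% = background luminescence of wells with medium and substrate only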
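Material: STAT3-luciferase reporter U3A cells. Controls: IL-6-treated wells, 100% activation. Read-out: % activation versus median of IL-6-stimulated wells. Probe or stimulus: IL-6 stimulus at 33 ng/mL final. Timing: compound 1 h, then IL-6 6 h at 37 °C. Signal: reporter luminescence signal.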
* marks the source's active call; other numbers are inactive results. Most compounds without a hit are left out; they make up all but 1.8% or so of the library.

Results for CC1=NC(=O)C(N=Nc2cccc3ccccc23)N1c1ccccc1 (stereo not given) ?
STAT1 blocker: 4; STAT3 inh: -68; STAT3 act: 159*

Results for Nc1nnnn1/N=C/C(Br)=C/c1ccccc1 ?
PPC-1+TRAIL kill: 8; STAT1 blocker: -9; TRAIL sens C8: 59*; STAT3 inh: 11; STAT3 act: 99

What do the screens show for `Cn1cc(/C=C2/SC(=O)N(c3ccccc3)C2=O)c2ccccc21`?
PPC-1+TRAIL kill: 7; STAT1 blocker: -36; TRAIL sens C8: -1; STAT3 inh: -84; STAT3 act: 172*

Results for Cc1ccc2sc(N(CCCN(C)C)C(=O)c3ccc(S(=O)(=O)N4CCc5ccccc5C4)cc3)nc2c1C ?
TRAIL sens C8: 76*

How did CCCc1ccc(OCc2ccc(C(=O)N3CCCC3)o2)cc1 do in these assays?
TRAIL sens C8: -1

How did CCOc1ccccc1Nc1ccc(C(=O)O)cc1NC(C)=O do in these assays?
PPC-1+TRAIL kill: 54*; STAT1 blocker: 16; TRAIL sens C8: 5; STAT3 inh: 7; STAT3 act: 99

How did COc1ccc(N=C2S/C(=C\c3ccc(Cl)c([N+](=O)[O-])c3)C(=O)N2CCN(C)C)cc1 do in these assays?
TRAIL sens C8: 80*

Results for Cc1ccc2cc(/C=N/Nc3nc4ccccc4[nH]3)c(Cl)nc2c1 ?
PPC-1+TRAIL kill: 0; STAT1 blocker: 6; TRAIL sens C8: 87*; STAT3 inh: -16; STAT3 act: 113

What do the screens show for `Cc1cccc(CN2CCC(n3nccc3NC(=O)CCCc3ccccc3)CC2)c1`?
TRAIL sens C8: -13

Results for Cc1cc2nc(-c3ccc(NC(=O)C(C)C)cc3)oc2cc1C ?
PPC-1+TRAIL kill: 12; STAT1 blocker: -86; TRAIL sens C8: 21; STAT3 inh: 5; STAT3 act: 96

What do the screens show for `COc1ccc2[nH]cc(C(=O)CCl)c2c1`?
PPC-1+TRAIL kill: 22; TRAIL sens C8: 75*

How did O=C(Cc1ccccc1)N1CCCC(c2nc(-c3ccc(S(=O)(=O)N4CCCC4)cc3)no2)C1 (stereo not given) do in these assays?
PPC-1+TRAIL kill: 0; STAT1 blocker: 19; TRAIL sens C8: -11; STAT3 inh: 9; STAT3 act: 97

What do the screens show for `CC(C)(C)c1ccc(O)c(/C=N\O)c1`?
PPC-1+TRAIL kill: -23; STAT1 blocker: -6; TRAIL sens C8: 72*; STAT3 inh: -16; STAT3 act: 114

How did Cc1sc(NC(=O)c2cccc(N3C(=O)CCC3=O)c2)nc1-c1ccccc1 do in these assays?
TRAIL sens C8: 50*

What do the screens show for `O=Nc1c(O)c2ccccc2c2ccccc12`?
TRAIL sens C8: 92*

What do the screens show for `Cc1nc(=S)c2c([nH]1)-c1ccccc1CC21CCCCC1`?
PPC-1+TRAIL kill: 4; TRAIL sens C8: 80*

Results for CCCCn1c(N)c(N(CCOC)C(=O)c2oc3c(Cl)cccc3c2C)c(=O)[nH]c1=O ?
TRAIL sens C8: -3

What do the screens show for `COc1cc(CCN(C(C)=O)C2C(=O)Nc3ccccc3N=C2c2ccc3c(c2)OCO3)cc(OC)c1` (stereo not given)?
TRAIL sens C8: -9

Results for O=C(Cn1c(O)c(/C=C2\C=Nc3ccc(Br)cc32)sc1=O)N1CCCC1 ?
PPC-1+TRAIL kill: 24; STAT1 blocker: -2; TRAIL sens C8: 2; STAT3 inh: 8; STAT3 act: 92

Results for COC(=O)c1ccc(Cl)c(NC(=O)c2ccc(-c3ccccc3)cc2)c1 ?
PPC-1+TRAIL kill: 6; STAT1 blocker: -1; STAT3 inh: -31; STAT3 act: 136*

What do the screens show for `C(=C\c1ccc2ccccc2n1)/c1ccccc1`?
PPC-1+TRAIL kill: 44; TRAIL sens C8: 73*

How did COC(=O)/C=c1/sc2nc3ccccc3n2c1=O do in these assays?
PPC-1+TRAIL kill: -5; STAT1 blocker: 3; TRAIL sens C8: 1; STAT3 inh: -10; STAT3 act: 112

How did COc1ccc(O)c(/C=N/Nc2nc(Nc3ccccc3)nc(-n3nc(C)cc3C)n2)c1 do in these assays?
PPC-1+TRAIL kill: -7; STAT1 blocker: 2; TRAIL sens C8: 55*; STAT3 inh: 14; STAT3 act: 88

How did Cc1cccc(C)c1N1C(=O)c2ccccc2NC(=O)C1C(=O)Nc1ccc2c(c1)OCCO2 (stereo not given) do in these assays?
TRAIL sens C8: -12

What do the screens show for `COCCN(C(=O)CCC(=O)Nc1ccccn1)C(C(=O)NCCC(C)C)c1ccc(F)cc1` (stereo not given)?
TRAIL sens C8: -3

What do the screens show for `C/C=C/c1ccc(OCCCNC(C)CC)c(OC)c1` (stereo not given)?
PPC-1+TRAIL kill: 20; STAT1 blocker: -5; TRAIL sens C8: -4; STAT3 inh: 1; STAT3 act: 104

How did Cc1ccsc1C(=O)N1CCC1(C)C(=O)NS(=O)(=O)c1cccc(F)c1 (stereo not given) do in these assays?
TRAIL sens C8: 13

What do the screens show for `COc1cc(SC)ccc1C(=O)Nc1nc2ccccc2[nH]1`?
TRAIL sens C8: 96*

Results for CC(=O)CSc1ccc(-c2nc3cc(C)c(C)cc3[nH]2)cn1 ?
STAT1 blocker: 85*; TRAIL sens C8: 78*; STAT3 inh: 103*; STAT3 act: 14

Results for CC(=O)C[C@@H]1SC[C@H](c2ccccc2)N1S(=O)(=O)c1ccc(C)cc1 ?
TRAIL sens C8: -7

Results for COc1ccc(-n2c(-c3ccc(Br)cc3)c[n+]3c2CCc2ccccc2-3)cc1 ?
PPC-1+TRAIL kill: 34; STAT1 blocker: 25; TRAIL sens C8: 40; STAT3 inh: 72*; STAT3 act: 39

How did Oc1ccc(C=NNC(=S)Nc2ccc(F)cc2)c(O)c1 do in these assays?
TRAIL sens C8: 12

How did Cc1cccc(NCc2nc3ccccc3n2C)c1 do in these assays?
PPC-1+TRAIL kill: 22; STAT1 blocker: -25; TRAIL sens C8: -9; STAT3 inh: -7; STAT3 act: 111

How did O=C(CN1C(=O)S/C(=C/c2ccc(N3CCOCC3)cc2)C1=O)N1CCOCC1 do in these assays?
PPC-1+TRAIL kill: 49; STAT1 blocker: -15; TRAIL sens C8: 61*; STAT3 inh: -7; STAT3 act: 108

Results for COn1c(SCC(N)=O)nc2ccccc2c1=O ?
PPC-1+TRAIL kill: 8; STAT1 blocker: -2; TRAIL sens C8: 19; STAT3 inh: 1; STAT3 act: 104

Results for CCOC(=O)[C@]12CCCC=C1N(CCc1ccc(OC)c(OC)c1)C(=O)[C@H](CC(=O)NCCCCc1ccccc1)C2 ?
TRAIL sens C8: 0

Results for COc1ccccc1C(=O)Nc1nc2ccccc2[nH]1 ?
TRAIL sens C8: 96*

What do the screens show for `CC1(C)CC(=O)C(N=Nc2cc(Cl)c(Cl)c(Cl)c2)=C(O)C1`?
PPC-1+TRAIL kill: 6; STAT1 blocker: 2; TRAIL sens C8: 23; STAT3 inh: 6; STAT3 act: 102

Results for Cn1c(Cc2cccs2)nnc1SCC(=O)N1CCCc2ccccc21 ?
PPC-1+TRAIL kill: -7; STAT1 blocker: 1; TRAIL sens C8: -2; STAT3 inh: 10; STAT3 act: 98
